In paper PMC5458759 (Genes & Development, 2017):
Each block holds one molecule with its values, some of them ahead of it.

How the values were obtained:
ERL1^LRR [1] = experiment: Biochemical assay of EPFL8 interaction; type: binding, Arabidopsis; conditions: Supplemental Fig. S11
ERL2^LRR [2] = experiment: Gel filtration assay with ERL2^LRR; type: binding, Arabidopsis; conditions: 10 mM Bis-Tris pH 6.0, 100 mM NaCl; incubated 30 min at 4°C
Summary of the method: (§1)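 LRR ectodomains were expressed in High Five insect cells by baculovirus at 22°C; for complexes, the ERf and TMM viruses were added together. Protein was purified from the supernatant by Ni-NTA and then size exclusion. Receptor and EPF-family peptide were mixed, held 30 min at 4°C, then run on Superdex 200 in 10 mM Bis-Tris pH 6.0, 100 mM NaCl. Fractions were analysed by SDS-PAGE with Coomassie staining.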

ERL1^LRR [3] = experiment: Gel filtration assay with ERL1^LRR; type: binding, Arabidopsis; conditions: 10 mM Bis-Tris pH 6.0, 100 mM NaCl; incubated 30 min at 4°C
Summary of the method: as §1

ER^LRR [4] = experiment: Pull-down assay with 6xHis-tagged ER^LRR; type: binding, Arabidopsis; conditions: Ni resin, SDS-PAGE, Coomassie blue; without TMM^LRR
Summary of the method: (§2)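 Purified C-terminal 6xHis-tagged receptor LRR, from High Five cells, was mixed with excess EPF-family peptide and Ni resin for 30 min on ice. The resin was washed four times in 25 mM Tris pH 8.0, 250 mM NaCl, 15 mM imidazole, then heated 5 min at 100°C in SDS loading buffer. Bound protein was detected by SDS-PAGE with Coomassie staining.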

ER^LRR [5] = experiment: Gel filtration assay with ER^LRR; type: binding, Arabidopsis; conditions: 10 mM Bis-Tris pH 6.0, 100 mM NaCl; incubated 30 min at 4°C
Summary of the method: as §1

ERL1^LRR [6] = experiment: Pull-down assay with 6xHis-tagged ERL1^LRR; type: binding, Arabidopsis; conditions: Ni resin, SDS-PAGE, Coomassie blue; without TMM^LRR
Summary of the method: as §2

ERL2^LRR [7] = experiment: Pull-down assay with 6xHis-tagged ERL2^LRR; type: binding, Arabidopsis; conditions: Ni resin, SDS-PAGE, Coomassie blue; without TMM^LRR
Summary of the method: as §2

ERL1^LRR–TMM^LRR complex [8] = experiment: Ligand competition assay, ERL1^LRR–TMM^LRR; type: binding, Arabidopsis; conditions: 10 µM EPF2-6xHis or EPF1-6xHis, increasing concentrations of EPFL9, 1 h at 4°C
Summary of the method: (§3)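 The ERf–TMM LRR complex was coexpressed in High Five cells and purified by Ni-NTA and gel filtration. It was incubated with 10 µM His-tagged EPF peptide, with or without varying concentrations of competing peptide, for 1 h at 4°C with gentle agitation. The mixture was then passed over Ni beads and washed four times. Eluate was boiled 5 min at 100°C in SDS loading buffer and read by SDS-PAGE with Coomassie staining.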

ERL1^LRR–TMM^LRR complex [9] = experiment: Gel filtration assay with ERL1^LRR–TMM^LRR complex; type: binding, Arabidopsis; conditions: 10 mM Bis-Tris pH 6.0, 100 mM NaCl; incubated 30 min at 4°C
Summary of the method: as §1

ER^LRR–TMM^LRR complex [10] = experiment: Ligand competition assay, ER^LRR–TMM^LRR; type: binding, Arabidopsis; conditions: 10 µM EPF2-6xHis or EPF1-6xHis, increasing concentrations of EPFL9, 1 h at 4°C
Summary of the method: as §3

ERL1^LRR–TMM^LRR complex [11] = molecular target: T1, ERL1^LRR–TMM^LRR complex (Arabidopsis thaliana, UniProt C0LGW6;Q9SSD1); experiment: ITC
T1 sequence 1: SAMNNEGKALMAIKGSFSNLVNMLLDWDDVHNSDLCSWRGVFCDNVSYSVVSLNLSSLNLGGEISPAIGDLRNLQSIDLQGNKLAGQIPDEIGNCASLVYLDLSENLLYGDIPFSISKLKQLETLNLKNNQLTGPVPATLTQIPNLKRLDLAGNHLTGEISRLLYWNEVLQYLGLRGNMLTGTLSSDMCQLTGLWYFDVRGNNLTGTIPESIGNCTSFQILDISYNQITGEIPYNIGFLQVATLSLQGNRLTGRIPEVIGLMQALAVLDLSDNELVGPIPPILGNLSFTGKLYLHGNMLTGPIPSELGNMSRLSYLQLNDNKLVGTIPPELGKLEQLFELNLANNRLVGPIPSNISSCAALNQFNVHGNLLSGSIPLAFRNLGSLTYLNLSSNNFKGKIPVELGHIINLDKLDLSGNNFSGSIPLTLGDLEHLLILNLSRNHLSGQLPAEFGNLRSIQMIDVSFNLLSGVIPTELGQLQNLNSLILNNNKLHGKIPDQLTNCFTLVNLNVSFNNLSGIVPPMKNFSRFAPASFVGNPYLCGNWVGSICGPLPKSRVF
T1 sequence 2: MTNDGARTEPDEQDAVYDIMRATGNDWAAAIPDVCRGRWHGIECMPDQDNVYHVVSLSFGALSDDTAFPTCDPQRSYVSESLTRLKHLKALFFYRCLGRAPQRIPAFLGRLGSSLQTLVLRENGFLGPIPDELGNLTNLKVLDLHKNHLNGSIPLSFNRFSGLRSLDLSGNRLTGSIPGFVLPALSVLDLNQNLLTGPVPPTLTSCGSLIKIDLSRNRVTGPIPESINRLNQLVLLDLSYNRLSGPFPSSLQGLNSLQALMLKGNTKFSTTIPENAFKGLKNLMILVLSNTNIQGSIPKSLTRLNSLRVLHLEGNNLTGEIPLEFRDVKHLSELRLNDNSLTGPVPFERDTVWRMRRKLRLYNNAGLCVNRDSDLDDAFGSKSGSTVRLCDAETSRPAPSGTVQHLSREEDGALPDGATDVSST

[12] = molecular target: T2, ERL1^LRR, extracellular LRR domain of ER-LIKE1 (ERL1) (Arabidopsis thaliana, UniProt C0LGW6 24-580); experiment: pull-down
T2 sequence: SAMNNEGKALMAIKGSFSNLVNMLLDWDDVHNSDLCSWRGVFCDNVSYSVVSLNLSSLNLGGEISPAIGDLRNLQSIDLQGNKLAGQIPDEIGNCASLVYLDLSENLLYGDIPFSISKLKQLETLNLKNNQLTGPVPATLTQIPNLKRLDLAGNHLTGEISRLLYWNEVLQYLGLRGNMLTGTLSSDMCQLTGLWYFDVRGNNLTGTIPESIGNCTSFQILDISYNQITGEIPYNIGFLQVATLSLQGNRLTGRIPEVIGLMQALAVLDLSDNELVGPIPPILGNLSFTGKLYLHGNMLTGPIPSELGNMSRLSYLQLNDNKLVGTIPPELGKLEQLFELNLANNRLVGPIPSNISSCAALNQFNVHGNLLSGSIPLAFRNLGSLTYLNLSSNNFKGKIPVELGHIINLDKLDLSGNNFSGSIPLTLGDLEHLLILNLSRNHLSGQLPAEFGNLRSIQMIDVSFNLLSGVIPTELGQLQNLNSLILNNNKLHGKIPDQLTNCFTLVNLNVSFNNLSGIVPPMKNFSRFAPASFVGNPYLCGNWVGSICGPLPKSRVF

[13] = molecular target: T3, ERL2^LRR, extracellular LRR domain of ERL2 (Arabidopsis thaliana, UniProt Q6XAT2 28-580); experiment: pull-down
T3 sequence: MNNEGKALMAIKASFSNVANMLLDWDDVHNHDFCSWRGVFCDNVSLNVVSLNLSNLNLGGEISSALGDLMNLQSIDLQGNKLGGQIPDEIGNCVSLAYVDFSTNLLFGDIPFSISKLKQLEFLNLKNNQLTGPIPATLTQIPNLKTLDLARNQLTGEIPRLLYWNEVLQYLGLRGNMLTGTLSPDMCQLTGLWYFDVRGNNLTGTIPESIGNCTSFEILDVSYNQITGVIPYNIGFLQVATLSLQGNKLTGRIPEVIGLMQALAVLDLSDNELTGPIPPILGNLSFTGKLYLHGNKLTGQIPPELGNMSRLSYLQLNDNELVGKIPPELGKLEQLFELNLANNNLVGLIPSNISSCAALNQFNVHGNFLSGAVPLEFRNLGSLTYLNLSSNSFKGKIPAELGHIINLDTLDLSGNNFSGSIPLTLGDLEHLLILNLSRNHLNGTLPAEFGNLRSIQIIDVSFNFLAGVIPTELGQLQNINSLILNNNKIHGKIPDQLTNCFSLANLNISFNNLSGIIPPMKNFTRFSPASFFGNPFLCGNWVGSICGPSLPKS

[14] = molecular target: T4, ER^LRR, extracellular LRR domain of ERECTA (ER) (Arabidopsis thaliana, UniProt Q42371 24-580); experiment: pull-down
T4 sequence: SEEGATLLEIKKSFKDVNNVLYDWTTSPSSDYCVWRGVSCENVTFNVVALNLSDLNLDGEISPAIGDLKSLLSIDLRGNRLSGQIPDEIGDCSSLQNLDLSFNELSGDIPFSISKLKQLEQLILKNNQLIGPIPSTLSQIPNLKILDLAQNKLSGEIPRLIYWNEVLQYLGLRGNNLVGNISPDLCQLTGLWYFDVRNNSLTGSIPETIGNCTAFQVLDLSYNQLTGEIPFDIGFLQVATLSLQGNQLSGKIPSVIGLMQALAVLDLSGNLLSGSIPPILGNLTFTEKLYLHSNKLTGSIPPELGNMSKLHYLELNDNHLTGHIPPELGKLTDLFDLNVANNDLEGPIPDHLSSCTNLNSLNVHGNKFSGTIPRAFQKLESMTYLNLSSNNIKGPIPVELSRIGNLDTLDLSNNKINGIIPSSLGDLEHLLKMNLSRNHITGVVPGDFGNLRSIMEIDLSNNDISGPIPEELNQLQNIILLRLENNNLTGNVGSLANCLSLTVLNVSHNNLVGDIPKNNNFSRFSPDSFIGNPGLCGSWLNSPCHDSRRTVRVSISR

[15] = molecular target: T2, ERL1^LRR, extracellular LRR domain of …; experiment: ITC
ER^LRR–TMM^LRR complex [16] = molecular target: T5, ER^LRR–TMM^LRR complex (Arabidopsis thaliana, UniProt Q42371;Q9SSD1); experiment: pull-down
T5 sequence 1: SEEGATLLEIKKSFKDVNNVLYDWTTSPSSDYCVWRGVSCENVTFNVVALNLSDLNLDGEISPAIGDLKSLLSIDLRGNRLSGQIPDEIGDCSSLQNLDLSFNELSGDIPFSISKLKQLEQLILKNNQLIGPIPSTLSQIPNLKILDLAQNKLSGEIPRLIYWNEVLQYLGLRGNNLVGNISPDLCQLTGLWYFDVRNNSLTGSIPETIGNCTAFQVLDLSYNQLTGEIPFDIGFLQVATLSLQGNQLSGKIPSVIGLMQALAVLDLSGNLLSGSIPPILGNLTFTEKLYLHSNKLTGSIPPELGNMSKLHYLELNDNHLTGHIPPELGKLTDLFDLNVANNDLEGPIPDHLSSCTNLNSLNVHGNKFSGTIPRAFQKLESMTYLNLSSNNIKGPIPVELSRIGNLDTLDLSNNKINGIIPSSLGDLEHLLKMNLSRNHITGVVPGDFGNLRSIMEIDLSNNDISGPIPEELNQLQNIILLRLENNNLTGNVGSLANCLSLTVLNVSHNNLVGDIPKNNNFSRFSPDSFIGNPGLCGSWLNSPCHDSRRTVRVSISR
T5 sequence 2: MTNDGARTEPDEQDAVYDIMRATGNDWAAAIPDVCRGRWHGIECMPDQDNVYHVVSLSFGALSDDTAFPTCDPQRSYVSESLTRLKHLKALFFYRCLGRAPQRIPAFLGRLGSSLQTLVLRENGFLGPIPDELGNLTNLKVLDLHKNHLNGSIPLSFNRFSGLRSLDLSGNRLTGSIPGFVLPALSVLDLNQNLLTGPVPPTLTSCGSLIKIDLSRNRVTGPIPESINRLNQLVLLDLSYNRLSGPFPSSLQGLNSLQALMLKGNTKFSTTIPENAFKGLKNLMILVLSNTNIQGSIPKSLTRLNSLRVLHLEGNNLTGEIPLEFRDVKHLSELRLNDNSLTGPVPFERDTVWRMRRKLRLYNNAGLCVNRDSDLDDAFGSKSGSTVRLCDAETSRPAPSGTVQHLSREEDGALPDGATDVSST

Molecule: EPFL8: EPF family peptide, residues 46–99 (MGSEPPVCATKCRNCKPCLPYLFDIRGAHDDDDDSEPYYPVKWICRCRDRVFEP)
interaction with ERL1^LRR in the absence of TMM^LRR (ERL1^LRR [1]): interacted

Molecule: EPFL4: EPF family growth regulatory peptide, residues 59–109 (PGSSPPTCRSKCGKCQPCKPVHVPIQPGLSMPLEYYPEAWRCKCGNKLFMP)
interaction with ERL2^LRR alone in gel filtration (ERL2^LRR [2]): interacted strongly
interaction with ERL1^LRR alone in gel filtration (ERL1^LRR [3]): interacted strongly
interaction with ER^LRR in pull-down (ER^LRR [4]): interacted strongly
interaction with ER^LRR alone in gel filtration (ER^LRR [5]): interacted strongly
interaction with ERL1^LRR in pull-down (ERL1^LRR [6]): interacted strongly
interaction with ERL2^LRR in pull-down (ERL2^LRR [7]): interacted strongly

Molecule: EPFL9: EPF family peptide, residues 58–102, promotes stomatal development (IGSTAPTCTYNECRGCRYKCRAEQVPVEGNDPINSAYHYRCVCHR)
competition: amount of ERL1^LRR–TMM^LRR pulled down by EPF2 or EPF1 (ERL1^LRR–TMM^LRR complex [8]): gradually decreased the amount
interaction with ERL1^LRR–TMM^LRR in gel filtration (comigration) (ERL1^LRR–TMM^LRR complex [9]): much more EPFL9 was shifted to a higher-molecular-weight species and comigrated with the complex
interaction with ERL1^LRR alone in gel filtration (ERL1^LRR [3]): weak interaction
competition: amount of ER^LRR–TMM^LRR pulled down by EPF2 or EPF1 (ER^LRR–TMM^LRR complex [10]): gradually decreased the amount

binding result (ERL1^LRR–TMM^LRR complex [11]): binds
binding result [12]: binds
binding result [13]: binds
binding result [14]: binds
B1: EPFL6 (CHALLAH, CHAL) peptide, residues 106–156 (peptide)
chain: LGSSPPRCSSKCGRCTPCKPVHVPVPPGTPVTAEYYPEAWRCKCGNKLYMP

fold lower affinity than for ERL1^LRR–TMM^LRR [15]: ~10 fold
Kd (ERL1^LRR–TMM^LRR complex [11]): 4 µM
binding result (ER^LRR–TMM^LRR complex [16]): binds
B2: EPFL9 (STOMAGEN) peptide, residues 58–102 (peptide)
chain: IGSTAPTCTYNECRGCRYKCRAEQVPVEGNDPINSAYHYRCVCHR
